Reference: ChEMBL document CHEMBL1126327, “Synthesis and antihypertensive activity of 3-[(substituted-carbonyl)amino]-2H-1-benzopyrans” (1992)

Each molecule was assayed on Rattus norvegicus (assay: Oral antihypertensive activity in spontaneously hypertensive rats at a dose of 3 mg/kg (po)).
Format: functional
In short: (§1)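 Conscious spontaneously hypertensive rats (Okamoto-derived, 14-24 weeks old; systolic pressure >180 mmHg counted as hypertensive) dosed by oral needle into the esophagus as a solution or suspension in 1% w/v methylcellulose. Systolic pressure was taken by tail-cuff, each reading the mean of at least five recordings, before dosing and at intervals up to 6 h. The maximum fall was recorded.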
With `CC1(C)Oc2ccc(C#N)cc2C(O)[C@H]1N1CCCCC1=O` (some centres not stated) the “Max fall in blood pressure” value was -20%.
`CC1(C)Oc2ccc(C#N)cc2C(O)[C@H]1NC(=O)NC1CCCCC1` (some centres not stated) was tested, and the “Max fall in blood pressure” value was -14%.
`CC1(C)Oc2ccc(C#N)cc2C(O)[C@H]1NC(=O)c1ccccn1` (some centres not stated) was tested, and the “Max fall in blood pressure” value was -15%.
With `COC1c2cc(C#N)ccc2OC(C)(C)[C@@H]1NC(=O)OC(C)(C)C` (some centres not stated) the “Max fall in blood pressure” value was -39%.
`CC1(C)Oc2ccc(C#N)cc2C(O)[C@H]1NC(=O)C1CCCCC1` (some centres not stated) was tested, and the “Max fall in blood pressure” value was -9%.
With `CCNC(=O)N[C@@H]1C(O)c2cc(C#N)ccc2OC1(C)C` (some centres not stated) the “Max fall in blood pressure” value was -18%.
For `CNC(=O)N[C@@H]1C(O)c2cc(C#N)ccc2OC1(C)C` (some centres not stated), the “Max fall in blood pressure” value was -8%.
With `CN(C)C(=O)N[C@@H]1C(O)c2cc(C#N)ccc2OC1(C)C` (some centres not stated) the “Max fall in blood pressure” value was -27%.
For `CC(C)(C)CC(=O)N[C@@H]1C(O)c2cc(C#N)ccc2OC1(C)C` (some centres not stated), the “Max fall in blood pressure” value was -27%.
`CC1(C)Oc2ccc(C#N)cc2C(O)[C@H]1NC(=O)c1ccc(F)c(F)c1` (some centres not stated) was tested, and the “Max fall in blood pressure” value was -37%.
With `CCCNC(=O)N[C@@H]1C(O)c2cc(C#N)ccc2OC1(C)C` (some centres not stated) the “Max fall in blood pressure” value was -32%.
In the case of `CC1(C)Oc2ccc(C#N)cc2C(O)[C@H]1NC(=O)c1ccc(F)cc1` (some centres not stated), the “Max fall in blood pressure” value is reported as -42%.
In the case of `CC(C)(C)OC(=O)N[C@@H]1Cc2cc(C#N)ccc2OC1(C)C`, the “Max fall in blood pressure” value is reported as -26%.
`CC1(C)Oc2ccc(C#N)cc2C(O)[C@H]1NC(=O)c1ccccc1` (some centres not stated) was tested, and the “Max fall in blood pressure” value was -20%.
`CC(=O)N[C@@H]1C(O)c2cc(C#N)ccc2OC1(C)C` (some centres not stated) was tested, and the “Max fall in blood pressure” value was -14%.
`CC(C)(C)NC(=O)N[C@@H]1C(O)c2cc(Cl)ccc2OC1(C)C` (some centres not stated) was tested, and the “Max fall in blood pressure” value was -34%.

Each molecule was assayed on Rattus norvegicus (assay: Compound was evaluated for oral antihypertensive activity in spontaneously hypertensive rats at a dose of 10 mg/Kg (po)).
Format: functional
In short: as §1
`CC(C)(C)OC(=O)N[C@@H]1C(O)c2cc(C#N)ccc2OC1(C)C` (some centres not stated) was tested, and the “Max fall in blood pressure” value was -49%.

Each molecule was assayed on Rattus norvegicus (assay: Compound was evaluated for oral antihypertensive activity in spontaneously hypertensive rats at a dose of 3 mg/Kg (po)).
Format: functional
In short: as §1
`CC(C)(C)OC(=O)N[C@@H]1C(O)c2cc(C#N)ccc2OC1(C)C` (some centres not stated) was tested, and the “Max fall in blood pressure” value was -30%.

These molecules were tested on Rattus norvegicus (assay: Oral antihypertensive activity in spontaneously hypertensive rats at a dose of 10 mg/kg (po)).
Format: functional
In short: as §1
With `CC1(C)Oc2ccc(C#N)cc2C(O)[C@H]1N1CCCCC1=O` (some centres not stated) the “Max fall in blood pressure” value was -16%.
With `CNC(=O)N[C@@H]1C(O)c2cc(C#N)ccc2OC1(C)C` (some centres not stated) the “Max fall in blood pressure” value was -24%.
In the case of `CC(C)(C)OC(=O)N[C@@H]1Cc2cc(C#N)ccc2OC1(C)C`, the “Max fall in blood pressure” value is reported as -30%.
`CC(C)(C)OC(=O)N[C@@H]1C(N)c2cc(C#N)ccc2OC1(C)C` (some centres not stated) was tested, and the “Max fall in blood pressure” value was -25%.
`CC(=O)N[C@@H]1C(O)c2cc(C#N)ccc2OC1(C)C` (some centres not stated) was tested, and the “Max fall in blood pressure” value was -32%.

Each molecule was assayed on Rattus norvegicus (assay: Compound was evaluated for oral antihypertensive activity in spontaneously hypertensive rats at a dose of 0.1 mg/kg (po)).
Format: functional
In short: as §1
For `CC(C)(C)NC(=O)N[C@@H]1C(O)c2cc(C#N)ccc2OC1(C)C` (some centres not stated), the “Max fall in blood pressure” value was -19%.
For `CC(C)C(=O)N[C@@H]1C(O)c2cc(C#N)ccc2OC1(C)C` (some centres not stated), the “Max fall in blood pressure” value was -22%.
With `CC1(C)Oc2ccc(C#N)cc2C(N2CCCC2=O)C1O` (configuration not stated) [CROMAKALIM] the “Max fall in blood pressure” value was -13%.

Each molecule was assayed on Rattus norvegicus (assay: Compound was evaluated for oral antihypertensive activity in spontaneously hypertensive rats at a dose of 1 mg/Kg (po)).
Format: functional
In short: as §1
`CC(C)(C)OC(=O)N[C@@H]1C(O)c2cc(C#N)ccc2OC1(C)C` (some centres not stated) was tested, and the “Max fall in blood pressure” value was -14%.

The molecules below were run on Rattus norvegicus (assay: Oral antihypertensive activity in spontaneously hypertensive rats at a dose of 1 mg/kg (po)).
Format: functional
In short: as §1
For `CC1(C)Oc2ccc(C#N)cc2C(O)[C@H]1NC(=O)c1ccccn1` (some centres not stated), the “Max fall in blood pressure” value was -18%.
`CC(C)NC(=O)N[C@@H]1C(O)c2cc(C#N)ccc2OC1(C)C` (some centres not stated) was tested, and the “Max fall in blood pressure” value was -26%.
In the case of `CC1(C)Oc2ccc(C#N)cc2C(O)[C@H]1NC(=O)C1CCCCC1` (some centres not stated), the “Max fall in blood pressure” value is reported as -11%.
`CCNC(=O)N[C@@H]1C(O)c2cc(C#N)ccc2OC1(C)C` (some centres not stated) was tested, and the “Max fall in blood pressure” value was -13%.
With `CC(C)(C)CC(=O)N[C@@H]1C(O)c2cc(C#N)ccc2OC1(C)C` (some centres not stated) the “Max fall in blood pressure” value was -9%.
In the case of `CC1(C)Oc2ccc(C#N)cc2C(O)[C@H]1NC(=O)c1ccc(F)c(F)c1` (some centres not stated), the “Max fall in blood pressure” value is reported as -6%.
`CC(C)(C)NC(=O)N[C@@H]1C(O)c2cc(C(F)(F)F)ccc2OC1(C)C` (some centres not stated) was tested, and the “Max fall in blood pressure” value was -31%.
For `CC(C)(C)C(=O)N[C@@H]1C(O)c2cc(C#N)ccc2OC1(C)C` (some centres not stated), the “Max fall in blood pressure” value was -36%.
For `CCCNC(=O)N[C@@H]1C(O)c2cc(C#N)ccc2OC1(C)C` (some centres not stated), the “Max fall in blood pressure” value was -10%.
`CC1(C)Oc2ccc(C#N)cc2C(O)[C@H]1NC(=O)c1ccc(F)cc1` (some centres not stated) was tested, and the “Max fall in blood pressure” value was -22%.
With `CC1(C)Oc2ccc(C#N)cc2C(N2CCCC2=O)C1O` (configuration not stated) [CROMAKALIM] the “Max fall in blood pressure” value was -47%.

What follows are molecules tested on Rattus norvegicus (assay: Compound was evaluated for oral antihypertensive activity in spontaneously hypertensive rats at a dose of 1.0 mg/kg (po)).
Format: functional
In short: as §1
With `CC(C)(C)NC(=O)N[C@@H]1C(O)c2cc(C#N)ccc2OC1(C)C` (some centres not stated) the “Max fall in blood pressure” value was -63%.

These molecules were tested on Rattus norvegicus (assay: Oral antihypertensive activity in spontaneously hypertensive rats at a dose of 0.3 mg/kg (po)).
Format: functional
In short: as §1
For `CC(C)(C)NC(=O)N[C@@H]1C(O)c2cc(C#N)ccc2OC1(C)C` (some centres not stated), the “Max fall in blood pressure” value was -40%.
For `CC(C)NC(=O)N[C@@H]1C(O)c2cc(C#N)ccc2OC1(C)C` (some centres not stated), the “Max fall in blood pressure” value was -22%.
With `CC(C)/N=C(\S)N[C@@H]1C(O)c2cc(C#N)ccc2OC1(C)C` (some centres not stated) the “Max fall in blood pressure” value was -49%.
`CC(C)(C)C(=O)N[C@@H]1C(O)c2cc(C#N)ccc2OC1(C)C` (some centres not stated) was tested, and the “Max fall in blood pressure” value was -30%.
With `CC(C)(C)NC(=O)N[C@@H]1Cc2cc(C#N)ccc2OC1(C)C` the “Max fall in blood pressure” value was -27%.
`CC(C)C(=O)N[C@@H]1C(O)c2cc(C#N)ccc2OC1(C)C` (some centres not stated) was tested, and the “Max fall in blood pressure” value was -39%.
`CC(C)(C)NC(=O)N[C@@H]1C(O)c2cc(Cl)ccc2OC1(C)C` (some centres not stated) was tested, and the “Max fall in blood pressure” value was -16%.
`CC1(C)Oc2ccc(C#N)cc2C(N2CCCC2=O)C1O` (configuration not stated) [CROMAKALIM] was tested, and the “Max fall in blood pressure” value was -39%.
